10 compounds from ChEMBL document CHEMBL3046772, “Synthesis and antifeedant activity of new oxadiazolyl 3(2H)-pyridazinones” (2003) can be followed below.

Assay type in all cases: functional
Assay [1] concerns Ostrinia furnacalis. The assay is described as follows: Antifeedant activity against fifth-instar larval stage of Ostrinia furnacalis (Asian corn borer) assessed as feeding deterrence index at 500 mg/kg after 24 hr by diet-choice assay. The gist of the method:
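Newly moulted fifth-instar larvae offered artificial diet with compound added (dissolved in acetone, mixed into diet ingredients before preparation) at 500 mg/kg versus solvent-only control diet. Five replicates of 10 larvae. After 24 h, deterrency index (%) = [(C − T)/(C + T)] × 100, where C and T are amounts of control and treated diet eaten.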

Assay [2] has as its system Ostrinia furnacalis. The assay is described as follows: Antifeedant activity against fifth-instar larval stage of Ostrinia furnacalis (Asian corn borer) assessed as larval weight gain at 10 mg/kg after 5 days by diet-choice assay (reference value: 43.3 +/- 20.8 mg).
The subject of assay [3] is Ostrinia furnacalis. The assay is described as follows: Antifeedant activity against fifth-instar larval stage of Ostrinia furnacalis (Asian corn borer) assessed as larval weight gain at 20 mg/kg after 5 days by diet-choice assay (reference value: 43.3 +/- 20.8 mg).
Assay [4] relates to Ostrinia furnacalis. The assay is described as follows: Antifeedant activity against fifth-instar larval stage of Ostrinia furnacalis (Asian corn borer) assessed as larval weight gain at 5 mg/kg after 5 days by diet-choice assay (reference value: 43.3 +/- 20.8 mg).

As for `CC(C)(C)n1ncc(OCc2nnc(-c3ccccc3F)o2)c(Cl)c1=O`, in the assay with Ostrinia furnacalis [1], the FDI was found to be 41.34%.

`CC(C)(C)n1ncc(OCc2nnc(-c3cc(F)c(Cl)cc3Cl)o2)c(Cl)c1=O`: the FDI with Ostrinia furnacalis [1] worked out at 35.16%.

On to `CC(C)(C)n1ncc(OCc2nnc(-c3ccccc3)o2)c(Cl)c1=O`, for which, in the assay on Ostrinia furnacalis [1], the FDI is on record as 57.61%. For the same compound, the results for the Activity in the assay with Ostrinia furnacalis [2], in the assay with Ostrinia furnacalis [3] and in the assay with Ostrinia furnacalis [4] were 16.2 mg, 6.6 mg and 42.3 mg, respectively.

Regarding `CC(C)(C)n1ncc(OCc2nnc(-c3ccc(F)cc3)o2)c(Cl)c1=O`, the FDI in the assay with Ostrinia furnacalis [1] is reported as 51.08%.

For `Cc1ccc(-c2nnc(COc3cnn(C(C)(C)C)c(=O)c3Cl)o2)cc1`, the FDI in the assay on Ostrinia furnacalis [1] is listed as 4.28%.

On to `C/C=C(\C)C(=O)O[C@H]1C[C@@H](OC(C)=O)[C@@]2(C(=O)OC)CO[C@H]3[C@@H](O)[C@@](C)([C@]45O[C@@]4(C)[C@@H]4C[C@H]5O[C@@H]5OC=C[C@@]54O)[C@H]4[C@]1(CO[C@]4(O)C(=O)OC)[C@@H]32` [AZADIRACHTIN A], for which the FDI with Ostrinia furnacalis [1] is 59.9%. Besides, the Activity in the assay with Ostrinia furnacalis [2] turned out to be 7.8 mg; with Ostrinia furnacalis [3], 1.2 mg; in the assay on Ostrinia furnacalis [4] it was 22 mg.

In the case of `CC(C)(C)n1ncc(OCc2nnc(-c3cccc(F)c3)o2)c(Cl)c1=O`, the FDI in the assay with Ostrinia furnacalis [1] was 51.67%. The Activity in the assay with Ostrinia furnacalis [2] stood at 22.6 mg; in the assay with Ostrinia furnacalis [3], 8.7 mg; with Ostrinia furnacalis [4], 38.4 mg.

In the case of `COc1ccc(-c2nnc(COc3cnn(C(C)(C)C)c(=O)c3Cl)o2)cc1`, the FDI in the assay on Ostrinia furnacalis [1] is given as 38.45%.

As to `CCc1ccc(-c2nnc(COc3cnn(C(C)(C)C)c(=O)c3Cl)o2)cc1`, the FDI in the assay on Ostrinia furnacalis [1] was determined as 40.18%.

In the case of `CC(C)(C)n1ncc(OCc2nnc(-c3ccc(Cl)cc3)o2)c(Cl)c1=O`, the FDI in the assay with Ostrinia furnacalis [1] is recorded as 46.73%.
